Experiments:
[1] = Cmax in in vitro PK/PD model at loading dose of 0.90 mg and maintenance dose of 0.89 mg dosed at 24 hrs intervals; type: ADME, organism-based; set-up: dose 0.9 mg
[2] = Cmax in in vitro PK/PD model at loading dose of 0.45 mg and maintenance dose of 0.39 mg dosed at 12 hrs intervals; type: ADME, organism-based; set-up: dose 0.45 mg
[3] = Cmax in in vitro PK/PD model at loading dose of 0.30 mg and maintenance dose of 0.23 mg dosed at 8 hrs intervals; type: ADME, organism-based; set-up: dose 0.3 mg
Acinetobacter baumannii [4] = assay: Antibacterial activity against Acinetobacter baumannii isolate 6 assessed as AUBC (0 to 72 hrs) normalized to log10CFU/ml in in vitro PK/PD model at continuous maintenance dose of 4.5 ug/ml; type: functional, organism-based
Procedure, shortened: (§1)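 One-compartment in vitro PK/PD model at 37°C. Cation-adjusted Mueller-Hinton broth was pumped from a reservoir into the central compartment, with an early-log-phase inoculum of about 10^6 CFU/ml. Colistin sulfate simulated human colistin PK. Intermittent regimens were dosed into the central compartment; for the continuous regimen, colistin was spiked into the reservoir broth. Viable counts were by spiral plating over 0–72 h, AUBC0-72 normalized to log10 CFU/ml at t=0, n=3.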

Acinetobacter baumannii [5] = assay: Antibacterial activity against Acinetobacter baumannii ATCC 19606 assessed as AUBC (0 to 72 hrs) normalized to log10CFU/ml in in vitro PK/PD model at loading dose of 0.45 mg and maintenance dose of 0.39 mg dosed at 12 hrs intervals; type: functional, organism-based; procedure, shortened: as §1
Acinetobacter baumannii [6] = assay: Antibacterial activity against Acinetobacter baumannii isolate 6 assessed as AUBC (0 to 72 hrs) normalized to log10CFU/ml in in vitro PK/PD model at loading dose of 0.90 mg and maintenance dose of 0.89 mg dosed at 24 hrs intervals; type: functional, organism-based; procedure, shortened: as §1
Acinetobacter baumannii [7] = assay: Antibacterial activity against Acinetobacter baumannii isolate 6 assessed as AUBC (0 to 72 hrs) normalized to log10CFU/ml in in vitro PK/PD model at loading dose of 0.30 mg and maintenance dose of 0.23 mg dosed at 8 hrs intervals; type: functional, organism-based; procedure, shortened: as §1
Acinetobacter baumannii [8] = assay: Antibacterial activity against Acinetobacter baumannii isolate 6 assessed as AUBC (0 to 72 hrs) normalized to log10CFU/ml in in vitro PK/PD model at loading dose of 0.45 mg and maintenance dose of 0.39 mg dosed at 12 hrs intervals; type: functional, organism-based; procedure, shortened: as §1
Acinetobacter baumannii [9] = assay: Antibacterial activity against Acinetobacter baumannii ATCC 19606 assessed as AUBC (0 to 72 hrs) normalized to log10CFU/ml in in vitro PK/PD model at loading dose of 0.30 mg and maintenance dose of 0.23 mg dosed at 8 hrs intervals; type: functional, organism-based; procedure, shortened: as §1
Acinetobacter baumannii [10] = assay: Antimicrobial activity against Ceftazidime resistant Acinetobacter baumannii isolate 6; type: functional, organism-based
Acinetobacter baumannii [11] = assay: Antimicrobial activity against gentamicin and ciprofloxacin resistant Acinetobacter baumannii ATCC 19606; type: functional, organism-based
Acinetobacter baumannii [12] = assay: Antibacterial activity against Acinetobacter baumannii ATCC 19606 assessed as AUBC (0 to 72 hrs) normalized to log10CFU/ml in in vitro PK/PD model at loading dose of 0.90 mg and maintenance dose of 0.89 mg dosed at 24 hrs intervals; type: functional, organism-based; procedure, shortened: as §1
Acinetobacter baumannii [13] = assay: Antibacterial activity against Acinetobacter baumannii ATCC 19606 assessed as AUBC (0 to 72 hrs) normalized to log10CFU/ml in in vitro PK/PD model at continuous maintenance dose of 4.5 ug/ml; type: functional, organism-based; procedure, shortened: as §1

| Sequence | Cmax [1] [ng/mL] | Cmax [2] [ng/mL] | Cmax [3] [ng/mL] | AUBC (Acinetobacter baumannii [4]) [log10CFU/ml] | AUBC (Acinetobacter baumannii [5]) [log10CFU/ml] | AUBC (Acinetobacter baumannii [6]) [log10CFU/ml] | AUBC (Acinetobacter baumannii [7]) [log10CFU/ml] | AUBC (Acinetobacter baumannii [8]) [log10CFU/ml] | AUBC (Acinetobacter baumannii [9]) [log10CFU/ml] | MIC (Acinetobacter baumannii [10]) [µg/mL] | MIC (Acinetobacter baumannii [11]) [µg/mL] | AUBC (Acinetobacter baumannii [12]) [log10CFU/ml] | AUBC (Acinetobacter baumannii [13]) [log10CFU/ml] |
| --- | --- | --- | --- | --- | --- | --- | --- | --- | --- | --- | --- | --- | --- |
| COLISTIN [listing 1 of 2 here] | 9000 | 4500 | 3000 | – | – | – | – | – | – | – | – | – | – |
| COLISTIN [listing 2 of 2 here] | – | – | – | 65.6 | 68.5 | 58.5 | 68 | 64.9 | 68.5 | 1 | 1 | 67 | 72.7 |
